Source: ChEMBL document CHEMBL1275515, “CYP56 (Dit2p) in Candida albicans: characterization and investigation of its role in growth and antifungal drug susceptibility” (Antimicrob Agents Chemother, 2008)
pKd: −log10 of the molar value. Converted amounts (≈) assume the structure as drawn.

What was measured:
[1] = system: Candida albicans; experiment: Binding affinity to Candida albicans CYP56 assessed as dissociation constant for enzyme-substrate complex by spectrophotometry
Procedure, shortened: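 His-tagged CYP56 expressed in E. coli BL21(DE3) and Ni2+-NTA purified; 2 μM enzyme in 0.1 M potassium phosphate (pH 7.4) with 20% glycerol. N-formyl tyrosine titrated from 26 to 253 μM, with spectra read at 320–470 nm until saturation. ΔA390-412 fitted to the Hill equation by nonlinear regression. A Hill plot gave ks (enzyme–substrate dissociation constant) and Hill number.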

[2] = system: Candida albicans; experiment: Antimicrobial activity against Candida albicans YNM11 harboring cyp56delta::FRT/cyp56::FRT mutant gene by Etest method; assay type: functional
[3] = system: Candida albicans; experiment: Antimicrobial activity against wild type Candida albicans SC5314 by Etest method; assay type: functional
[4] = system: Candida albicans; experiment: Antimicrobial activity against Candida albicans YNM12 harboring cyp56delta::FRT/cyp56::FRT/RP10-CYP56 mutant gene by Etest method; assay type: functional
[5] = Binding affinity to Candida albicans CYP56 by spectrophotometry
Procedure, shortened: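 His-tagged C. albicans CYP56 was expressed in E. coli BL21(DE3) and purified on Ni2+-NTA agarose, then used at 2 μM. Azole in DMSO was titrated stepwise (23–684 nM across the drugs), scanning 350–500 nm. Kd was taken from ΔA430-412 versus azole concentration by Levenberg-Marquardt nonlinear regression of the Hill equation.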

Structure (SMILES)	MIC80 [3]	pKd [5]	MIC80 [2]	further results
O=CN[C@@H](Cc1ccc(O)cc1)C(=O)O	–	–	–	Ks [1]: 26 µM
C[C@@H]1[C@H](O)[C@@H](C)/C=C/C=C/C=C/C=C/C=C/C=C/C=C/[C@H](O[C@@H]2O[C@H](C)[C@@H](O)[C@H](N)[C@@H]2O)C[C@@H]2O[C@](O)(C[C@@H](O)C[C@@H](O)[C@H](O)CC[C@@H](O)C[C@@H](O)CC(=O)O[C@H]1C)C[C@H](O)[C@H]2C(=O)O [AMPHOTERICIN B]	–	–	–	MIC [2]: 1 µg/mL (≈ 1.08 µM); MIC [3]: 1 µg/mL (≈ 1.08 µM)
CC[C@H](C)C[C@H](C)CCCCCCCCC(=O)N[C@H]1C[C@@H](O)[C@@H](NCCN)NC(=O)[C@@H]2[C@@H](O)CCN2C(=O)[C@H]([C@H](O)CCN)NC(=O)[C@H]([C@H](O)[C@@H](O)c2ccc(O)cc2)NC(=O)[C@@H]2C[C@@H](O)CN2C(=O)[C@H]([C@@H](C)O)NC1=O [CASPOFUNGIN]	0.015 µg/mL (≈ 0.0137 µM)	–	–	MIC80 [4]: 0.03 µg/mL (≈ 0.0274 µM)
OC(Cn1cncn1)(Cn1cncn1)c1ccc(F)cc1F [FLUCONAZOLE]	0.06 µg/mL (≈ 0.196 µM)	6.64	0.06 µg/mL (≈ 0.196 µM)	–
CCC(C)n1ncn(-c2ccc(N3CCN(c4ccc(OCC5COC(Cn6cncn6)(c6ccc(Cl)cc6Cl)O5)cc4)CC3)cc2)c1=O (configuration not stated) [ITRACONAZOLE]	–	7.00	–	–
C[C@@H](c1ncncc1F)[C@](O)(Cn1cncn1)c1ccc(F)cc1F [VORICONAZOLE]	0.007 µg/mL (≈ 0.02 µM)	6.29	0.007 µg/mL (≈ 0.02 µM)	–
